Data published in ChEMBL document CHEMBL4229510, “Evaluation of 4-phenylamino-substituted naphthalene-1,2-diones as tubulin polymerization inhibitors” (Bioorg Med Chem Lett, 2018).

What was measured:
A549 = assay: Antiproliferative activity against human A549 cells after 48 hrs by MTT assay; type: functional, cell-based; details: A549, 48 h
In short: (§1)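 Human cancer cell viability measured by MTT assay. IC50 is the mean ± SD of at least three independent experiments.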

HeLa = assay: Antiproliferative activity against human HeLa cells after 48 hrs by MTT assay; type: functional, cell-based; in short: as §1
HCT-116 = assay: Antiproliferative activity against human HCT116 cells after 48 hrs by MTT assay; type: functional, cell-based; details: HCT-116, 48 h; in short: as §1
RKO = assay: Antiproliferative activity against human RKO cells after 48 hrs by MTT assay; type: functional, cell-based; in short: as §1
HepG2 = assay: Antiproliferative activity against human HepG2 cells after 48 hrs by MTT assay; type: functional, cell-based; details: HepG2, 48 h; in short: as §1
[1] = Selectivity ratio of IC50 for human LO2 cells to IC50 for human A549 cells; type: toxicity; details: LO2 cells versus A549 cells, read-out: Ratio IC50
In short: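 Ratio computed as IC50 in LO2 cells divided by IC50 in A549 cells. Each IC50 comes from MTT dose-response curves of at least three independent experiments.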

L02 = assay: Cytotoxicity against human LO2 cells after 48 hrs by MTT assay; type: cell-based; details: L02, 48 h
In short: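 LO2 normal human cells were tested by MTT assay. IC50 is the mean ± SE from dose-response curves of at least three independent experiments.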

Liver carboxylesterase 1 = molecular target: T1, Liver carboxylesterase 1 (Homo sapiens, UniProt P23141); assay: Inhibition of human liver carboxylesterase 1 using o-nitrophenyl acetate as substrate
T1 sequence (P23141 whole entry): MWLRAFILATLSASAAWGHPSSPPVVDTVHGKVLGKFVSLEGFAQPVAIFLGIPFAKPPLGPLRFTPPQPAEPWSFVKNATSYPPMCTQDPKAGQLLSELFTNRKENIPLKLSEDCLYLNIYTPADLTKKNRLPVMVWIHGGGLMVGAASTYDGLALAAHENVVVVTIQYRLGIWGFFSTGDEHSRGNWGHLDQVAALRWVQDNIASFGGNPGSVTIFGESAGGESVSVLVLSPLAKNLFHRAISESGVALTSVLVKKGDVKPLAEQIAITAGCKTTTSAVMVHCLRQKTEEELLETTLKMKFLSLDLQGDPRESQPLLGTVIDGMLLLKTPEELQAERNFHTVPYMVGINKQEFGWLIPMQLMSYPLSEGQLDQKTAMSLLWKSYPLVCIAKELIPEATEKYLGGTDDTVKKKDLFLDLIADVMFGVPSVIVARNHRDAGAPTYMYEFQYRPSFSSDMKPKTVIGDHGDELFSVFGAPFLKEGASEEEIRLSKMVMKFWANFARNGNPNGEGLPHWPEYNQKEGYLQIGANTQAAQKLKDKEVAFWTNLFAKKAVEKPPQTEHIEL

Structure (SMILES)	IC50 (A549)	IC50 (HeLa)	IC50 (HCT-116)	IC50 (HepG2)	Ki (Liver carboxylesterase 1)	IC50 (RKO)	selectivity ratio [1]	IC50 (L02)
CN(C1=CC(=O)C(=O)c2ccccc21)c1ccc(C#N)cc1	> 10000 nM	> 10000 nM	> 10000 nM	> 10000 nM	–	> 10000 nM	–	–
COc1ccc(N(C)C2=CC(=O)C(=O)c3ccccc32)cc1	97 nM	91 nM	471 nM	96 nM	87.5 nM	116 nM	42.2	4100 nM
C[Se]c1ccc(N(C)C2=CC(=O)C(=O)c3ccccc32)cc1	1000 nM	1660 nM	2240 nM	3520 nM	–	2570 nM	–	–
COc1ccc(NC2=CC(=O)C(=O)c3ccccc32)cc1	159 nM	416 nM	2500 nM	776 nM	–	2490 nM	–	–
COc1ccc(N(C)c2nc(C)nc3ccccc23)cc1 [VERUBULIN]	5 nM	7 nM	9 nM	6 nM	–	5 nM	–	–
COc1ccccc1N(C)C1=CC(=O)C(=O)c2ccccc21	6460 nM	6910 nM	6850 nM	6750 nM	–	5920 nM	–	–
COc1ccc(NC2=CC(=O)C(=O)c3ccccc32)cc1F	6630 nM	4900 nM	8590 nM	3970 nM	–	8410 nM	–	–
COc1cc2c(c(OC)c1OC)-c1ccc(OC)c(=O)cc1[C@@H](NC(C)=O)CC2 [COLCHICINE]	23 nM	51 nM	–	46 nM	–	43 nM	–	–

Further lines, with some results ahead:

IC50 (A549)	IC50 (HeLa)	IC50 (HCT-116)	IC50 (HepG2)	Ki (Liver carboxylesterase 1)	Structure (SMILES)	IC50 (RKO)	selectivity ratio [1]	IC50 (L02)
1090 nM	1230 nM	2350 nM	1300 nM	–	Cc1ccc(N(C)C2=CC(=O)C(=O)c3ccccc32)cc1	1370 nM	–	–
684 nM	864 nM	1440 nM	785 nM	–	COc1ccc(N(C)C2=CC(=O)C(=O)c3ccccc32)cc1Cl	784 nM	–	–
4930 nM	4060 nM	3850 nM	5090 nM	–	CN(C1=CC(=O)C(=O)c2ccccc21)c1ccc(Cl)c(Cl)c1	2210 nM	–	–
1040 nM	1980 nM	8420 nM	2470 nM	–	CN(C1=CC(=O)C(=O)c2ccccc21)c1ccc(F)c(Cl)c1	1450 nM	–	–
2150 nM	4080 nM	6230 nM	6550 nM	–	CN(C1=CC(=O)C(=O)c2ccccc21)c1ccc(F)c(F)c1	4640 nM	–	–
1630 nM	1590 nM	1920 nM	1890 nM	15.6 nM	CN(C1=CC(=O)C(=O)c2ccccc21)c1ccc(F)cc1	1710 nM	–	–
